Measurements pooled from the literature.
Protocols differ between the studies behind these lines.
Organism: Escherichia coli
Observed: microbial growth

`Brc1cccc(NCc2ccc(Oc3ccccn3)cc2)c1` gave an MIC of greater than 50 µg/mL.
`N=C(N)c1ccc(OCc2cc(COc3ccc(C(=N)N)cc3)cc(-c3ccccc3)c2)cc1` has an MIC of 100 µg/mL (broth dilution; ATCC25922).
With `NC1CCc2c1[nH]c1ccc(Cl)c(Cl)c21` (stereo not shown) the MIC was 16 µg/mL (broth dilution; ATCC25922).
`CCOc1ccc(-c2nc3cc(-c4nc5cc(N6CCN(C)CC6)ccc5[nH]4)ccc3[nH]2)cc1` gave an MIC of 8 to 16 µg/mL (broth dilution; 25922; 24 h).
`Cc1ccc2nc(-c3ccco3)n(Cc3ccccc3)c2c1` has an MIC of 128 µg/mL (broth dilution; ATCC25922).
For `CC(=O)NCN1N=C(C)C(=NNn2c(-c3ccccc3)nc3ccccc3c2=O)C1=O`, the MIC was 59.9 µM (broth dilution; 24 h).
For `CC(C)Oc1c(NC(=O)c2ccc(NC(=O)[C@H](CC(N)=O)NC(=O)c3ccc(NC(=O)c4ccc(F)cc4)cc3)cc2)ccc(C(=O)Nc2ccc(C(=O)O)cc2)c1O`, the MIC was 0.5 µg/mL (DSM1116).
The MIC of `CCCCCCC/C=C/C(=O)N1C(=O)/C(=C(\O)c2ccc(O)cc2)C(=O)C1CC(C)C` (stereo not shown) is reported as greater than 200 µg/mL (K12, K12).
With `N=C(N)c1cccc(OCCCCCOc2cccc(C(=N)N)c2)c1` the MIC was greater than 200 µg/mL (BW25113).
The MIC of `Cc1ccc2nc(-c3cccc(O)c3)[nH]c2c1` is reported as 64 µg/mL (broth dilution; ATCC25922).
`N=C(N)c1ccc(OCc2cc(Br)cc(COc3ccc(C(=N)N)cc3)c2)cc1` has an MIC of 100 µg/mL (broth dilution; ATCC25922).
`O=C(O)c1cn(C2CC2)c2cc(N3CCNCC3)c(F)cc2c1=O` has an MIC of 1.6 µg/mL.
`N=C(N)c1ccc(OCc2ccc(Br)cc2COc2ccc(C(=N)N)cc2)cc1` has an MIC of greater than 200 µg/mL (broth dilution; ATCC25922).
`CC1(C)S[C@@H]2[C@H](NC(=O)[C@H](N)c3ccccc3)C(=O)N2[C@H]1C(=O)O` has an MIC of 4 µg/mL (broth dilution; ATCC25922).
The MIC of `CCCCCCC#Cc1cncc(-c2nnc(SCc3ccc([N+](=O)[O-])o3)n2C)c1` is reported as no less than 20 µg/mL.
For `N=C(N)c1ccc(OCCC(CCOc2ccc(C(=N)N)cc2)c2ccccc2)cc1` (stereo not shown), the MIC was 200 µg/mL (broth dilution; W3110).
With `O=C(CCCCCC[P+](c1ccccc1)(c1ccccc1)c1ccccc1)Nc1cc(O)c(O)c(O)c1.[Br-]` the MIC was greater than 32 µg/mL (broth dilution; ATCC25922; 18 h).
For `COc1c(C(=O)Nc2ccc(C(=O)O)cc2)ccc2nc(-c3cc(NC(=O)C(CC(N)=O)NC(=O)c4ccc(NC(=O)c5ccc(C#N)cc5)cc4)cn3C)[nH]c12` (stereo not shown), the MIC was greater than 64 µg/mL (DSM1116).
With `N=C(N)c1ccc(OCc2cccc(COc3ccc(C(=N)N)cc3)c2)cc1` the MIC was 200 µg/mL (broth dilution; ATCC25922).
The MIC of `Cc1c(CN(C)C(=O)/C=C/c2cnc3c(c2)CC(CCN)C(=O)N3)oc2ccccc12.Cl` (stereo not shown) is reported as 4 µg/mL (broth dilution; BAA2471; clinical isolate).
`C[C@H](CCC(=O)NCCCNCCCCNCCCN)[C@H]1CCC2=C3CC[C@@H]4C[C@H](O)CC[C@]4(C)[C@H]3C[C@H](O)[C@@]21C` gave an MIC of 64 µg/mL (broth dilution; MG1655; 20 h).
For `Cn1cc(NC(=O)C(CC(N)=O)NC(=O)c2ccc(NC(=O)c3ccc(C#N)cc3)cc2)cc1-c1nc2ccc(C(=O)Nc3ccc(C(=O)O)cc3)c(O)c2[nH]1` (stereo not shown), the MIC was greater than 64 µg/mL (DSM1116).
`Oc1ccc(Br)cc1-c1nc2ccccc2[nH]1` gave an MIC of 64 µg/mL (broth dilution; ATCC25922).
The MIC of `COc1c(C)c(OCc2ccccc2)c(C)c(O)c1C(=O)/C=C/c1ccccc1` is reported as 5000 µg/mL (broth dilution; ATCC25922).
`Cc1ccc2nc(-c3ccc(Cl)c(Cl)c3)[nH]c2c1` gave an MIC of 32 µg/mL (broth dilution; ATCC25922).
The MIC of `Clc1cccc(NCc2ccc(Oc3ccccn3)cc2)c1` is reported as greater than 25 µg/mL.
With `Cc1ccc2nc(-c3ccccc3O)[nH]c2c1` the MIC was 128 µg/mL (broth dilution; ATCC25922).
The MIC of `Cc1ccc(C)n1-c1ccc(-c2n[nH]c(=S)[nH]2)cc1` is reported as 8 µg/mL (broth dilution; ATCC10536; 18 h).
For `C/C(=C\c1ccc(C#N)cc1)C(=O)Nc1ccc(C(=O)N[C@@H](CC(N)=O)C(=O)Nc2ccc(C(=O)Nc3ccc(C(=O)Nc4ccc(C(=O)O)cc4)c(O)c3OCC(C)C)cc2)cc1`, the MIC was 0.5 µg/mL (DSM1116).
For `N=C(N)c1ccc(OCCCCCCCCCOc2ccc(C(=N)N)cc2)cc1`, the MIC was 50 µg/mL (BW25113).
`O=C(CCCCCCCCCC[P+](c1ccccc1)(c1ccccc1)c1ccccc1)Nc1ccc(O)c(O)c1.[Br-]` gave an MIC of greater than 32 µg/mL (broth dilution; ATCC25922; 18 h).
`C[C@@H](O)[C@H]1C(=O)N2C(C(=O)O)=C(S[C@@H]3CN[C@H](C(=O)N(C)C)C3)[C@H](C)[C@H]12` gave an MIC of 0.5 µM (broth dilution; KCTC1682; 16 h).
The MIC of `C/C(=C\c1ccc(O)cc1)C(=O)Nc1ccc(C(=O)N[C@@H](CC(N)=O)C(=O)Nc2ccc(C(=O)Nc3ccc(C(=O)Nc4ccc(C(=O)O)cc4)c(O)c3OC(C)C)cc2)cc1` is reported as 0.25 µg/mL (DSM1116).
`N=C(N)c1ccc(OCCCCCCCCCCCOc2ccc(C(=N)N)cc2)cc1` gave an MIC of greater than 25 µg/mL (broth dilution; BW25113).
`CSc1ccc(-c2nc3ccc(C)cc3n2Cc2ccccc2)cc1` gave an MIC of 128 µg/mL (broth dilution; ATCC25922).
With `C/C(O)=C1\C(=O)C(CC(C)C)N(C(=O)C=Cc2ccccc2)C1=O` (stereo not shown) the MIC was greater than 200 µg/mL (K12, K12).
With `CC(C)Oc1c(NC(=O)c2ccc(NC(=O)[C@H](CC(N)=O)NC(=O)c3ccc(NC(=O)c4ccc(C#N)cc4)cc3)cc2)ccc(C(=O)O)c1O` the MIC was greater than 64 µg/mL (DSM1116).
For `CCCCCCC/C=C/C(=O)N1C(=O)/C(=C(/C)O)C(=O)C1CCCCN` (stereo not shown), the MIC was greater than 200 µg/mL (K12, K12).
`CC1(C)S[C@@H]2[C@H](NC(=O)[C@H](N)c3ccccc3)C(=O)N2[C@H]1C(=O)O` has an MIC of 0.3 µg/mL (broth dilution; ATCC25922; 16 h).
`CO[C@@H](C(N)=O)[C@H](NC(=O)c1ccc(NC(=O)c2ccc(C#N)cc2)cc1)C(=O)Nc1ccc(C(=O)Nc2ccc(C(=O)Nc3ccc(C(=O)O)cc3)c(O)c2OC(C)C)cc1` gave an MIC of less than 0.03 µg/mL (DSM1116).
The MIC of `CCOc1ccc(-c2nc3ccccc3n2Cc2ccccc2)cc1` is reported as 64 µg/mL (broth dilution; ATCC25922).
`O=C(O)c1cn(C2CC2)c2cc(N3CCNCC3)c(F)cc2c1=O` has an MIC of no more than 1 µg/mL (broth dilution; ATCC10536; 18 h).
`O=[N+]([O-])c1ccc(-c2nc3cc(F)ccc3[nH]2)o1` has an MIC of 4 µg/mL (broth dilution; ATTC25922).
With `C[C@H]1COc2c(N3CCN(C)CC3)c(F)cc3c(=O)c(C(=O)O)cn1c23` the MIC was 0.25 µg/mL (broth dilution; ATCC25922).
With `O=C1NN=C(N=Cc2ccccc2O)C1=NNn1c(-c2ccccc2)nc2ccccc2c1=O` the MIC was 55.4 µM (broth dilution; 24 h).
With `CC(C)Oc1c(NC(=O)c2ccc(NC(=O)[C@H](CC(N)=O)NC(=O)c3ccc(NC(=O)c4ccc([N+](=O)[O-])cc4)cc3)cc2)ccc(C(=O)Nc2ccc(C(=O)O)c(F)c2)c1O` the MIC was 1 µg/mL (DSM1116).
The MIC of `COc1c(C)c(OS(=O)(=O)c2ccc3ccccc3c2)c(C)c(O)c1C(=O)/C=C/c1ccccc1` is reported as 5000 µg/mL (broth dilution; ATCC25922).
`COc1cccc(-c2nc3ccccc3n2Cc2ccccc2)c1` gave an MIC of 128 µg/mL (broth dilution; ATCC25922).
For `CSc1ccc(/C=C/c2cc(/C=C3\Sc4ccccc4N3CCCN3CCCC3)c3ccccc3[n+]2C)cc1.[I-]`, the MIC was 16 µg/mL (broth dilution; ATCC25922).
`CCCCCCCCCCCC(=O)Oc1c(C)c(O)c(C(=O)/C=C/c2ccccc2)c(OC)c1C` has an MIC of 5000 µg/mL (broth dilution; ATCC25922).
With `Cc1ccc(C)n1-c1ccc(-c2nnc(-c3ccccc3[N+](=O)[O-])[nH]2)cc1` the MIC was 250 µg/mL (broth dilution; ATCC10536; 18 h).
`CCCCCCC/C=C/C(=O)N1C(=O)/C(=C(\O)c2ccccc2)C(=O)C1CC(C)C` (stereo not shown) gave an MIC of greater than 200 µg/mL (K12, K12).
